Data on 19 compounds can be found in ChEMBL document CHEMBL1130075, “(2-Methyl-5-(methylsulfonyl)benzoyl)guanidine Na+/H+ antiporter inhibitors” (J Med Chem, 1997).

The structures appear in SMILES notation. pIC50: −log10 of the molar value.

The target in this test is Sodium/hydrogen exchanger (Oryctolagus cuniculus, UniProt P23791+P50482+P26432). Kind of test: Inhibition of 5-N-(ethyl isopropyl)-amiloride[EIPA]-sensitive Na+ uptake into acidified rabbit erythrocytes. It is filed as functional. A digest of the protocol:
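Rabbit blood (heparinized) red cells, washed, acidified in pH 6.2 KCl buffer with ouabain, 10 min 37 °C; internal pH clamped with 200 μM DIDS and 1 mM acetazolamide, 30 min 37 °C. Uptake 5 min at 37 °C in pH 8.0 buffer with 10 mM NaCl plus ²²Na tracer, 1% DMSO. Triplicates; counts with 10 μM EIPA subtracted; IC50 by nonlinear fit.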
In the case of `CSc1cc(C)c(C(=O)N=C(N)N)cc1S(C)(=O)=O`, the IC50 (commonly the concentration needed to halve the response being measured) came to 6 nM.

In turn, `CCc1cc(N2CCCCC2)c(S(C)(=O)=O)cc1C(=O)N=C(N)N` returned an IC50 of 25 nM. As for `Cc1cc(-n2cccc2)c(S(C)(=O)=O)cc1C(=O)N=C(N)N` [ENIPORIDE], the IC50 came out at 8 nM.

`CS(=O)(=O)c1cc(C(=O)N=C(N)N)ccc1C(F)(F)F`: the IC50 was 140 nM. `Cc1cc(Nc2ccccc2)c(S(C)(=O)=O)cc1C(=O)N=C(N)N` displayed an IC50 of 21 nM. Turning to `Cc1c(C(=O)N=C(N)N)ccc(Cl)c1S(C)(=O)=O`, the pIC50 (as a rule, the negative decadic logarithm of the IC50, by convention in mol/L) was 6.89. Regarding `Cc1cc(Oc2ccc(Cl)cc2)c(S(C)(=O)=O)cc1C(=O)N=C(N)N`, the IC50 is reported as 13 nM. Turning to `Cc1c(C(=O)N=C(N)N)cc(S(C)(=O)=O)cc1-n1cccc1`, the half-maximal inhibitory concentration (IC50) was 100 nM.

For `CCc1cc(C)c(C(=O)N=C(N)N)cc1S(C)(=O)=O`, the IC50 worked out at 4.8 nM. In the case of `Cc1c(C(=O)N=C(N)N)cc(S(C)(=O)=O)c(Cl)c1Cl`, the IC50 was 29 nM. Still for that read-out and setting: the result for `Cc1cc(Oc2ccccc2)c(S(C)(=O)=O)cc1C(=O)N=C(N)N` reads 10 nM; that for `Cc1cc(F)c(S(C)(=O)=O)cc1C(=O)N=C(N)N`, 44 nM.

The compound `Cc1c(C(=O)N=C(N)N)cc(S(C)(=O)=O)c(Cl)c1C` registered an IC50 of 58 nM. Regarding `CCC(C)c1cc(C)c(C(=O)N=C(N)N)cc1S(C)(=O)=O` (centres undefined), the IC50 is on record as 8 nM. `CS(=O)(=O)c1cc(C(=O)N=C(N)N)ccc1Cl` registered an IC50 of 380 nM.

`Cc1cc(Sc2cccc(Cl)c2)c(S(C)(=O)=O)cc1C(=O)N=C(N)N` yielded an IC50 of 37 nM. `CS(=O)(=O)c1cc(C(=O)N=C(N)N)ccc1Oc1cccnc1`: the IC50 stood at 76 nM. Regarding `CCc1cc(Cl)c(S(C)(=O)=O)cc1C(=O)N=C(N)N`, the IC50 was determined as 63 nM. Regarding `CS(=O)(=O)c1cc(C(=O)N=C(N)N)ccc1-n1ccnc1`, the IC50 worked out at 150 nM.
